Calls of active or inactive are those of the source. The rule behind the calls is not given here.
Columns and labels:
[1] = Lipophilicity, log K of the compound in methanol-water mixture by HPLC; assay type: physicochemical
Outline: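 Reversed-phase HPLC on a Hypersil BDS C18 column (5 µm, 150 × 4.6 mm) with UV detection at 320 nm. Samples were dissolved in methanol. Mobile phase was methanol at varying volume fractions in 10 mM acetate buffer pH 4, run at 1 mL/min and room temperature. Dead time was taken from injection of acetone dissolved in water.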

Blumeria graminis [2] = assay: Fungistatic activity against Blumeria graminis infested wheat seedling assessed as inhibition of fungal infection at 1000 ug/ml applied as spray after 7 to 14 days under green house conditions relative to control; assay type: functional
Outline: (§1)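 Greenhouse test on healthy wheat seedlings with Erysiphe graminis. At the well-developed first-leaf stage, plants were sprayed with compound solution at 1000 or 500 µg/mL, 10 mL of solution per treatment, with three repeats in 9 cm paraffin cups.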

Fusarium culmorum [3] = assay: Fungistatic activity against Fusarium culmorum assessed as mycelial growth inhibition at 200 ug/ml after 4 to 8 days relative to control; assay type: functional; settings: for inhibition of growth at 200 µg/mL: read-out: GI
Outline: (§2)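 Compound solutions or suspensions were diluted into PDA agar to final 200 or 20 µg/mL and poured into Petri dishes. Once the agar set, mycelium-covered agar disks of the fungus were placed at three sites on the surface. Linear colony growth was measured after 4-8 days, depending on the culture. Inhibition J = [(C − T)/C] × 100 versus untreated control, reported on a four-degree scale.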

Blumeria graminis [4] = assay: Fungistatic activity against Blumeria graminis infested wheat seedling assessed as inhibition of fungal infection at 500 ug/ml applied as spray after 7 to 14 days under green house conditions relative to control; assay type: functional; outline: as §1
Phytophthora cactorum [5] = assay: Fungistatic activity against Phytophthora cactorum assessed as mycelial growth inhibition at 20 ug/ml after 4 to 8 days relative to control; assay type: functional; settings: for inhibition of growth at 20 µg/mL: read-out: GI; outline: as §2
Alternaria alternata [6] = assay: Fungistatic activity against Alternaria alternata assessed as mycelial growth inhibition at 200 ug/ml after 4 to 8 days relative to control; assay type: functional; settings: for inhibition of growth at 200 µg/mL: read-out: GI; outline: as §2
Alternaria alternata [7] = assay: Fungistatic activity against Alternaria alternata assessed as mycelial growth inhibition at 20 ug/ml after 4 to 8 days relative to control; assay type: functional; settings: for inhibition of growth at 20 µg/mL: read-out: GI; outline: as §2
Botrytis cinerea [8] = assay: Fungistatic activity against Botryotinia fuckeliana assessed as mycelial growth inhibition at 200 ug/ml after 4 to 8 days relative to control; assay type: functional; settings: for inhibition of growth at 200 µg/mL: read-out: GI; outline: as §2
Botrytis cinerea [9] = assay: Fungistatic activity against Botryotinia fuckeliana assessed as mycelial growth inhibition at 20 ug/ml after 4 to 8 days relative to control; assay type: functional; settings: for inhibition of growth at 20 µg/mL: read-out: GI; outline: as §2
Rhizoctonia solani [10] = assay: Fungistatic activity against Rhizoctonia solani assessed as mycelial growth inhibition at 200 ug/ml after 4 to 8 days relative to control; assay type: functional; settings: for inhibition of growth at 200 µg/mL: read-out: GI; outline: as §2
Fusarium culmorum [11] = assay: Fungistatic activity against Fusarium culmorum assessed as mycelial growth inhibition at 20 ug/ml after 4 to 8 days relative to control; assay type: functional; settings: for inhibition of growth at 20 µg/mL: read-out: GI; outline: as §2
Rhizoctonia solani [12] = assay: Fungistatic activity against Rhizoctonia solani assessed as mycelial growth inhibition at 20 ug/ml after 4 to 8 days relative to control; assay type: functional; settings: for inhibition of growth at 20 µg/mL: read-out: GI; outline: as §2
Phytophthora cactorum [13] = assay: Fungistatic activity against Phytophthora cactorum assessed as mycelial growth inhibition at 200 ug/ml after 4 to 8 days relative to control; assay type: functional; settings: for inhibition of growth at 200 µg/mL: read-out: GI; outline: as §2

Row | SMILES | log K [1] | inhibition at 1000 µg/mL (Blumeria graminis [2]) [%] | inhibition of growth at 200 µg/mL (Fusarium culmorum [3]) [%] | inhibition at 500 µg/mL (Blumeria graminis [4]) [%] | inhibition of growth at 20 µg/mL (Phytophthora cactorum [5]) [%] | inhibition of growth at 200 µg/mL (Alternaria alternata [6]) [%] | inhibition of growth at 20 µg/mL (Alternaria alternata [7]) [%] | inhibition of growth at 200 µg/mL (Botrytis cinerea [8]) [%] | inhibition of growth at 20 µg/mL (Botrytis cinerea [9]) [%] | inhibition of growth at 200 µg/mL (Rhizoctonia solani [10]) [%] | inhibition of growth at 20 µg/mL (Fusarium culmorum [11]) [%] | inhibition of growth at 20 µg/mL (Rhizoctonia solani [12]) [%] | inhibition of growth at 200 µg/mL (Phytophthora cactorum [13]) [%] | other results
1 | O=C(CC(=O)c1ccc(NC(=S)c2ccc(O)cc2O)cc1)Nc1ccccc1Cl | -0.29 |  |  |  |  |  |  |  |  |  |  |  |  | 
2 | CCOC(=O)Cc1csc(NC(=S)c2ccc(O)cc2O)n1 | 0.048 | 21 | 0 | 0 | 0 | 21 | 0 | 0 | 0 | 0 | 0 | 0 | 41 | 
3 | Oc1ccc(C(=S)NNC(=S)Nc2ccc(F)cc2)c(O)c1 | 0.24 | 0 | 0 | 0 | 0 | 21 | 0 | 0 | 0 | 0 | 0 | 0 | 0 | 
4 | Oc1ccc(C(=S)NNC(=S)Nc2cccc(Cl)c2)c(O)c1 | 0.229 | 0 | 0 | 0 | 0 | 0 | 0 | 0 | 0 | 0 | 0 | 0 | 61 | 
5 | CC12CC1(C)C(=O)N(c1cc(Cl)cc(Cl)c1)C2=O (stereo not given) [PROCYMIDONE] |  |  |  |  |  | 81 | 81 | 81 | 81 |  |  |  |  | growth inhibition (GI) (Fusarium culmorum [3]): inactive; growth inhibition (GI) (Phytophthora cactorum [5]): inactive; growth inhibition (GI) (Rhizoctonia solani [10]): inactive; growth inhibition (GI) (Fusarium culmorum [11]): inactive; growth inhibition (GI) (Rhizoctonia solani [12]): inactive; growth inhibition (GI) (Phytophthora cactorum [13]): inactive
6 | Oc1ccc(C(=S)Nc2ccc(Oc3ccccc3)cc2)c(O)c1 | 1.305 | 0 | 0 | 0 | 0 | 41 | 0 | 0 | 0 | 21 | 0 | 0 | 21 | 
7 | Oc1ccc(C(=S)n2c(Cl)nc3ccccc32)c(O)c1 | 0.378 | 41 | 81 | 0 | 21 | 81 | 21 | 81 | 0 | 81 | 0 | 21 | 81 | 
8 | N#CCc1nn(-c2ccccc2)c(NC(=S)c2ccc(O)cc2O)c1C#N | 0.373 | 21 | 0 | 0 | 0 | 41 | 0 | 21 | 0 | 21 | 0 | 0 | 61 | 
9 | Oc1ccc(C(=S)n2nnc3cc(Cl)ccc32)c(O)c1 | 0.936 | 21 | 81 | 0 | 21 | 81 | 0 | 81 | 21 | 81 | 0 | 21 | 81 | 
10 | O=C(OC/C=C/c1ccccc1)c1ccccc1NC(=S)c1ccc(O)cc1O | 0.488 | 21 | 81 | 21 | 41 | 61 | 41 | 61 | 21 | 81 | 41 | 21 | 81 | 
11 | Oc1ccc(C(=S)Nc2ccccc2Sc2ccc(Cl)cc2)c(O)c1 | 0.446 | 0 | 21 | 0 | 0 | 41 | 0 | 0 | 0 | 21 | 0 | 0 | 0 | 
12 | COc1ccc(COC(=O)NNC(=S)c2ccc(O)cc2O)cc1 | 0.103 |  |  |  |  |  |  |  |  |  |  |  |  | 
13 | CCOc1ccc(C(=O)NNC(=S)c2ccc(O)cc2O)cc1 | 0.352 |  |  |  |  |  |  |  |  |  |  |  |  | 
14 | CCOC(=O)c1c(C)csc1NC(=S)c1ccc(O)cc1O | -0.28 |  |  |  |  |  |  |  |  |  |  |  |  | 
15 | O=C(O)c1cc2cc(OCc3ccccc3)ccc2n1C(=S)c1ccc(O)cc1O | 0.405 | 21 | 21 | 0 | 0 | 21 | 0 | 0 | 0 | 0 | 0 | 0 | 41 | 
16 | Oc1ccc(C(=S)Nc2ccccc2-c2ccccc2)c(O)c1 | 0.118 | 21 | 61 | 0 | 41 | 61 | 0 | 61 | 0 | 61 | 0 | 0 | 81 | 
17 | Oc1ccc(C(=S)NNc2nncc3ccccc23)c(O)c1 | 0.228 |  |  |  |  |  |  |  |  |  |  |  |  | 
18 | Oc1ccc(C(=S)NC2=NN(c3ccccc3)CC2)c(O)c1 | 0.643 |  |  |  |  |  |  |  |  |  |  |  |  | 
19 | COC(=O)Nc1nc2ccccc2[nH]1 [CARBENDAZIM] |  |  | 81 |  | 81 |  |  |  |  | 81 | 81 | 81 | 81 | growth inhibition (GI) (Alternaria alternata [6]): inactive; growth inhibition (GI) (Alternaria alternata [7]): inactive; growth inhibition (GI) (Botrytis cinerea [8]): inactive; growth inhibition (GI) (Botrytis cinerea [9]): inactive
20 | O=C(NNC(=S)c1ccc(O)cc1O)c1ccncc1 | -0.21 |  |  |  |  |  |  |  |  |  |  |  |  | 
